pIC50, pKd: −log10 of the molar value. In brackets after ≈: the same amount, converted by molar mass. Each block holds one compound with its values, some of them ahead of it.
Columns and labels:
[1] = target: Serine/threonine-protein kinase 24 (Homo sapiens) (UniProt Q9Y6E0); assay: Competitive binding affinity to STK24 (unknown origin) at 10 uM in presence of ATP relative to control
[2] = target: Serine/threonine-protein kinase SIK2 (Homo sapiens) (UniProt Q9H0K1); assay: Competitive binding affinity to QIK (unknown origin) at 10 uM in presence of ATP relative to control
[3] = target: Cytochrome P450 2C9 (Homo sapiens, UniProt P11712); assay: Inhibition of CYP2C9 (unknown origin); assay type: ADME
[4] = target: Mitogen-activated protein kinase 9 (Homo sapiens, UniProt P45984); assay: Binding affinity to JNK2 (unknown origin)
[5] = target: Atypical kinase COQ8A, mitochondrial (Homo sapiens, UniProt Q8NI60); assay: Binding affinity to ADCK3 (unknown origin)
[6] = target: Mitogen-activated protein kinase 8 (Homo sapiens, UniProt P45983); assay: Binding affinity to JNK1 (unknown origin)
[7] = Half life in Hanover-Wistar rat at 2 mg/kg, po; assay type: ADME, organism-based; design: dose 2 mg/kg, route oral; settings: in vivo
[8] = Oral bioavailability in Hanover-Wistar rat at 20 mg/kg; assay type: ADME, organism-based; settings: in vivo
[9] = target: Serine/threonine-protein kinase Nek1 (Homo sapiens, UniProt Q96PY6); assay: Binding affinity to NEK1 (unknown origin)
[10] = target: Serine/threonine-protein kinase DCLK3 (Homo sapiens, UniProt Q9C098); assay: Binding affinity to DCAMKL3 (unknown origin)
Chain of Serine/threonine-protein kinase DCLK3 (Q9C098 whole entry): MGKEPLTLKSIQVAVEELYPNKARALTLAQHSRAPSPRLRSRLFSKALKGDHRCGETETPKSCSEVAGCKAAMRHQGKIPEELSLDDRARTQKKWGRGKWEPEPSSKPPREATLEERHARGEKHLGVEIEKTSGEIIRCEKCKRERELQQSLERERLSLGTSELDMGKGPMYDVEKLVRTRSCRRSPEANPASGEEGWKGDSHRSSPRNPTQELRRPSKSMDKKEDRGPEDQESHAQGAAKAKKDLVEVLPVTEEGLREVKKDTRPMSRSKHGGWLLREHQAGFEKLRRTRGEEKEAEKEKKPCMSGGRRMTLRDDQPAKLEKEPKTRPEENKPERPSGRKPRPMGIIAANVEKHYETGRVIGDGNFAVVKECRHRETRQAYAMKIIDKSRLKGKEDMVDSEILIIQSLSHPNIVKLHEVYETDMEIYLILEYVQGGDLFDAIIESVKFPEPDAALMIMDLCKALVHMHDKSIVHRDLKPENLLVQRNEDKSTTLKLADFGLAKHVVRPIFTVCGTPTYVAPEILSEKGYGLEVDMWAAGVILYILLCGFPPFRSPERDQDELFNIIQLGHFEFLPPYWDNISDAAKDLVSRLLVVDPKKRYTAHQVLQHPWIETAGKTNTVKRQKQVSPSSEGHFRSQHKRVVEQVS

[11] = target: Death-associated protein kinase 2 (Homo sapiens, UniProt Q9UIK4); assay: Binding affinity to DAPK2 (unknown origin)
Chain of Death-associated protein kinase 2 (Q9UIK4 whole entry): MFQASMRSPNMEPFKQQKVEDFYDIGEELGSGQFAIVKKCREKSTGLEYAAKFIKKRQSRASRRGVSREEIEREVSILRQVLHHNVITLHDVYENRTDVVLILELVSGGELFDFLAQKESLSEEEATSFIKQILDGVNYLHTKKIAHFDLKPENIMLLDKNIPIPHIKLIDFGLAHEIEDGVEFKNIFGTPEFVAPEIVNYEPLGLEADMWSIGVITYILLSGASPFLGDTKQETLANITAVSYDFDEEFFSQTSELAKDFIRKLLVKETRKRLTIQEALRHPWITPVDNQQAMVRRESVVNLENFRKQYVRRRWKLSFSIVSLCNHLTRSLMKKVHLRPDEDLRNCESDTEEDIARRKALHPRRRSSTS

[12] = target: Mitogen-activated protein kinase 1 (Homo sapiens, UniProt P28482); assay: Binding affinity to ERK2 (unknown origin)
[13] = target: Mitogen-activated protein kinase 4 (Homo sapiens, UniProt P31152); assay: Binding affinity to ERK4 (unknown origin)
[14] = target: Myosin light chain kinase family member 4 (Homo sapiens, UniProt Q86YV6); assay: Binding affinity to SgK085 (unknown origin)
Chain of Myosin light chain kinase family member 4 (Q86YV6 whole entry): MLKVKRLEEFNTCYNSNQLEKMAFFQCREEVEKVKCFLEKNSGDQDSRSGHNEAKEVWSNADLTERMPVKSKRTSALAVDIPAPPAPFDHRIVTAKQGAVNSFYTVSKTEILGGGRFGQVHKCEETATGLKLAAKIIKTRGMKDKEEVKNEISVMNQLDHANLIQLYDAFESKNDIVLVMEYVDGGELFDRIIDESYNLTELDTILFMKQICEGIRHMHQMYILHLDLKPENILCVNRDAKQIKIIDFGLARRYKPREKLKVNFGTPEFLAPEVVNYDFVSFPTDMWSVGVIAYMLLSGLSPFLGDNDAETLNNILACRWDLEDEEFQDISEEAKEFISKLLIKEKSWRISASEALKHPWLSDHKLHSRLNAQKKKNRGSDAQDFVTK

[15] = target: Mitogen-activated protein kinase 15 (Homo sapiens, UniProt Q8TD08); assay: Binding affinity to ERK8 (unknown origin)
Chain of Mitogen-activated protein kinase 15 (Q8TD08 whole entry, the tested form may be a part): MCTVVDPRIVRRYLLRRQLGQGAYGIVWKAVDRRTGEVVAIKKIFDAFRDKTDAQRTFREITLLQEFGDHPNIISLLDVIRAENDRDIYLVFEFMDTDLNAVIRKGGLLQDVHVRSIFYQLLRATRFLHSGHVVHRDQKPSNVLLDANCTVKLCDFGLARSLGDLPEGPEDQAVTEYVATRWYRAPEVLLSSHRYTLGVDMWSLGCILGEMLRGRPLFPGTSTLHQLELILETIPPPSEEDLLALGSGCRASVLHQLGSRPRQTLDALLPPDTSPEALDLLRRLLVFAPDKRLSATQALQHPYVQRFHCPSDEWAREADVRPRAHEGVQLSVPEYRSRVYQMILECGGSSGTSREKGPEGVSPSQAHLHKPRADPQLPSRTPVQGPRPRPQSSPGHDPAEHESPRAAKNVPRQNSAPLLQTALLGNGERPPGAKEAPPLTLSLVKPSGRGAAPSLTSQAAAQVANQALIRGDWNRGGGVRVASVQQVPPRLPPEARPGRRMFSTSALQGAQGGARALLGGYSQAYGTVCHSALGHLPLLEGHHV

[16] = target: eIF-2-alpha kinase GCN2 (Homo sapiens, UniProt Q9P2K8, S808G); assay: Binding affinity to GCN2 kinase domain 2 S808G mutant (unknown origin)
[17] = target: Cyclin-dependent kinase 11A (Homo sapiens, UniProt Q9UQ88); assay: Binding affinity to CDC2L2 (unknown origin)
Chain of Cyclin-dependent kinase 11A (Q9UQ88 whole entry): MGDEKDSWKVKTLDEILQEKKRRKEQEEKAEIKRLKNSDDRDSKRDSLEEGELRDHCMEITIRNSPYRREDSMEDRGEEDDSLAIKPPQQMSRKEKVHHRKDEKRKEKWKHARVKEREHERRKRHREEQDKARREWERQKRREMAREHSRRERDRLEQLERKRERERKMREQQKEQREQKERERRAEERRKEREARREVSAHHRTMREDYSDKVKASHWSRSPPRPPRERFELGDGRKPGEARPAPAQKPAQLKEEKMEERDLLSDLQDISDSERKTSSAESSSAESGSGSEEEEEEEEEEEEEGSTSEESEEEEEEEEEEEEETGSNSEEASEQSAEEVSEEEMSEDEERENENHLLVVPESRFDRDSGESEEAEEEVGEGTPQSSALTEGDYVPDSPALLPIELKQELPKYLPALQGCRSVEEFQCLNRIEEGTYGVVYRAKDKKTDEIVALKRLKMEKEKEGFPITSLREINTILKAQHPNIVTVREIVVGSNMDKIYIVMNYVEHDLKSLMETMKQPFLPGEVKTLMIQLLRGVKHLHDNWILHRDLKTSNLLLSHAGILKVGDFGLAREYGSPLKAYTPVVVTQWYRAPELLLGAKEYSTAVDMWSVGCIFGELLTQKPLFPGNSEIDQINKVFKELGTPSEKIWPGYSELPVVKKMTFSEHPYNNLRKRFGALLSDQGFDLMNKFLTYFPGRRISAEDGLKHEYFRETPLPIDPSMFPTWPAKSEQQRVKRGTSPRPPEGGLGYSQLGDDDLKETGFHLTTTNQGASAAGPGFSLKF

[18] = target: Mitogen-activated protein kinase 14 (Homo sapiens, UniProt Q16539); assay: Binding affinity to p38-alpha (unknown origin)
Chain of Mitogen-activated protein kinase 14 (Q16539 whole entry): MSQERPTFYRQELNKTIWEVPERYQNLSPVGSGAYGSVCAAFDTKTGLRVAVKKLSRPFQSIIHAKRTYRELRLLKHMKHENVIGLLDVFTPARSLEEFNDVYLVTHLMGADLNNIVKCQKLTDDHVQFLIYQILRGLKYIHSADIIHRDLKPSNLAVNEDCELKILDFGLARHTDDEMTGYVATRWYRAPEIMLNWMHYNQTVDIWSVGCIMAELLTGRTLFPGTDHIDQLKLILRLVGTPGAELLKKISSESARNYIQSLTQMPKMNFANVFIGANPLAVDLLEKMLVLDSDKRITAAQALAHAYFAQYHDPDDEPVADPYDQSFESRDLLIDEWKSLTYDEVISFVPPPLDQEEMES

[19] = Intrinsic permeability from basolateral to apical side in human Caco2 cells at 10 uM; assay type: ADME, cell-based; settings: Caco-2, read-out: permeability
[20] = target: Platelet-derived growth factor receptor beta (Homo sapiens, UniProt P09619); assay: Binding affinity to PDGFRB (unknown origin)
[21] = Intrinsic clearance in rat liver microsomes measured per mg of protein; assay type: ADME, Microsome; settings: read-out: CLH
[22] = target: Citron Rho-interacting kinase (Homo sapiens, UniProt O14578); assay: Binding affinity to CIT (unknown origin)
[23] = target: Dual specificity mitogen-activated protein kinase kinase 6 (Homo sapiens, UniProt P52564); assay: Binding affinity to MEK6 (unknown origin)
[24] = target: MAP kinase p38 (Homo sapiens, UniProt O15264+Q15759+Q16539+P53778); assay: Inhibition of p38 (unknown origin)-dependent HSP27 phosphorylation by cell-based assay
[25] = target: LIM domain kinase 2 (Homo sapiens, UniProt P53671); assay: Binding affinity to LIMK2 (unknown origin)
[26] = Equilibrium aqueous solubility in phosphate buffer at pH 6.5 at 25 degC; assay type: physicochemical
[27] = target: Serine/threonine-protein kinase Nek5 (Homo sapiens, UniProt Q6P3R8); assay: Binding affinity to NEK5 (unknown origin)
[28] = Fraction unbound in human plasma; assay type: ADME, cell-free
[29] = target: Serine/threonine-protein kinase Nek7 (Homo sapiens, UniProt Q8TDX7); assay: Binding affinity to NEK7 (unknown origin)
Chain of Serine/threonine-protein kinase Nek7 (Q8TDX7 whole entry): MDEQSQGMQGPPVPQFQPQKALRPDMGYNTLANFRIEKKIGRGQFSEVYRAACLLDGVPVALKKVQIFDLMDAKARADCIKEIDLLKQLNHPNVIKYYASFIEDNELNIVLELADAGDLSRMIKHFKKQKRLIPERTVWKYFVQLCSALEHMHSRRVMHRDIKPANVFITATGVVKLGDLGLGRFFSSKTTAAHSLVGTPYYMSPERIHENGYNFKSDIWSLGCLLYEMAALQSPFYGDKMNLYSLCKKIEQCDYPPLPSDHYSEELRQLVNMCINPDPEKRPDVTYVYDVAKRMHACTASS

[30] = target: Serine/threonine-protein kinase 17A (Homo sapiens, UniProt Q9UEE5); assay: Binding affinity to DRAK1 (unknown origin)
[31] = AUC (0 to infinity) in Hanover-Wistar rat at 20 mg/kg, po; assay type: ADME, organism-based; design: time infinity, dose 20 mg/kg, route oral; settings: plasma
[32] = Clearance in human liver microsomes; assay type: ADME, Microsome; settings: read-out: CLH
Outline: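 Intrinsic clearance was measured in vitro in human liver microsomes and expressed per mg microsomal protein.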

[33] = target: Dual specificity protein kinase TTK (Homo sapiens, UniProt P33981); assay: Binding affinity to TTK (unknown origin)
[34] = target: Ribosomal protein S6 kinase alpha-1 (Homo sapiens, UniProt Q15418); assay: Binding affinity to RPS6KA1 (unknown origin)
[35] = target: Mitogen-activated protein kinase 11 (Homo sapiens, UniProt Q15759); assay: Binding affinity to p38-beta (unknown origin)
Chain of Mitogen-activated protein kinase 11 (Q15759 whole entry): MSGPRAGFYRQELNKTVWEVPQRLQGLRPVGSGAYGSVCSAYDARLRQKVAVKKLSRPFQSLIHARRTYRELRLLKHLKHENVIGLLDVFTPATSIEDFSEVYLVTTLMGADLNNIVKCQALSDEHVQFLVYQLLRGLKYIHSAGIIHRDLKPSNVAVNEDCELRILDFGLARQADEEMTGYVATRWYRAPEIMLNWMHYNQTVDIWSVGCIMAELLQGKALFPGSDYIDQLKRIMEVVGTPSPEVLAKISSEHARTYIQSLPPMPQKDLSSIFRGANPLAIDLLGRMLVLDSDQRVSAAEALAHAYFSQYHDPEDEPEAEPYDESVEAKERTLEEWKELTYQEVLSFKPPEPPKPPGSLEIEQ

[36] = target: NUAK family SNF1-like kinase 2 (Homo sapiens, UniProt Q9H093); assay: Binding affinity to SNARK (unknown origin)
[37] = Half life in Hanover-Wistar rat at 0.5 mg/kg, iv; assay type: ADME, organism-based; design: dose 0.5 mg/kg, route intravenous; settings: in vivo
[38] = tested on: Rattus norvegicus; assay: Cmax in Hanover-Wistar rat at 2 mg/kg, po; assay type: ADME, organism-based; design: dose 2 mg/kg, route oral; settings: in vivo
[39] = Intrinsic permeability from apical to basolateral side in human Caco2 cells at 10 uM; assay type: ADME, cell-based; settings: Caco-2, read-out: permeability
[40] = target: Interferon-induced, double-stranded RNA-activated protein kinase (Homo sapiens, UniProt P19525); assay: Binding affinity to PRKR (unknown origin)
[41] = target: MAP kinase-interacting serine/threonine-protein kinase 1 (Homo sapiens, UniProt Q9BUB5); assay: Binding affinity to MKNK1 (unknown origin)
[42] = target: Cyclin-dependent kinase 7 (Homo sapiens, UniProt P50613); assay: Binding affinity to CDK7 (unknown origin)
[43] = Clearance in Hanover-Wistar rat at 0.5 mg/kg, iv; assay type: ADME, organism-based; design: dose 0.5 mg/kg, route intravenous; settings: in vivo
[44] = target: Serine/threonine-protein kinase 16 (Homo sapiens, UniProt O75716); assay: Binding affinity to STK16 (unknown origin)
Chain of Serine/threonine-protein kinase 16 (O75716 whole entry): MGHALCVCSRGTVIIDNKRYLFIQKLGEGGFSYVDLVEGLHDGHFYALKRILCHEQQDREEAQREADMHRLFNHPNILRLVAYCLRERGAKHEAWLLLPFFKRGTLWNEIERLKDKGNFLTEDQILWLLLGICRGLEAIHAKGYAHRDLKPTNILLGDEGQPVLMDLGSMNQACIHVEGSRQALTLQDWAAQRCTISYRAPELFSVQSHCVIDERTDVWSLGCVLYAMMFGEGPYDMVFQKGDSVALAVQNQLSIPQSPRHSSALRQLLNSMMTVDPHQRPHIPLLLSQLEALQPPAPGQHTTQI

[45] = AUC (0 to infinity) in Hanover-Wistar rat at 0.5 mg/kg, iv; assay type: ADME, organism-based; design: dose 0.5 mg/kg, route intravenous, time infinity; settings: plasma
[46] = Oral bioavailability in Hanover-Wistar rat at 2 mg/kg; assay type: ADME, organism-based; settings: in vivo
[47] = target: Mitogen-activated protein kinase 6 (Homo sapiens, UniProt Q16659); assay: Binding affinity to ERK3 (unknown origin)
Chain of Mitogen-activated protein kinase 6 (Q16659 whole entry): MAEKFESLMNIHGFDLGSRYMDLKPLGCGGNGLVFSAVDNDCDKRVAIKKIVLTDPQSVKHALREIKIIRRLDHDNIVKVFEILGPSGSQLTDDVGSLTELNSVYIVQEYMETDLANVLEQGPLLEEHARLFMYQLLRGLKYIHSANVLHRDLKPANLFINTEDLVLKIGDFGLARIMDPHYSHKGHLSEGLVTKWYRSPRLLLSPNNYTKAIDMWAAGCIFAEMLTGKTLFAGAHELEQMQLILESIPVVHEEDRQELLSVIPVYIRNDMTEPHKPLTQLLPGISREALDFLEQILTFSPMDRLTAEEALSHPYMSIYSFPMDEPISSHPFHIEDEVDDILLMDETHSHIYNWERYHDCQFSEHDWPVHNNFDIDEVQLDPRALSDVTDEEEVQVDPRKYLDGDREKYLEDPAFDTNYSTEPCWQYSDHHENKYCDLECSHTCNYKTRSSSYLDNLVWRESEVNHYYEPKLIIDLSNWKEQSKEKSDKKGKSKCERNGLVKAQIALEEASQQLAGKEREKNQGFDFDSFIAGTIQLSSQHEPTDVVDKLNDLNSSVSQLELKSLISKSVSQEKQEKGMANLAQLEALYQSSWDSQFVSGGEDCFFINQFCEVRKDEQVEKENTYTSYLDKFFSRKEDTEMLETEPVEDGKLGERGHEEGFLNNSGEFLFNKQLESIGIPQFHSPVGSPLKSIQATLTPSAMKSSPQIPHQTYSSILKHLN

[48] = target: Death-associated protein kinase 3 (Homo sapiens, UniProt O43293); assay: Binding affinity to DAPK3 (unknown origin)
[49] = tested on: Rattus norvegicus; assay: Cmax in Hanover-Wistar rat at 0.5 mg/kg, iv; assay type: ADME, organism-based; design: dose 0.5 mg/kg, route intravenous; settings: in vivo
[50] = target: Cyclin-dependent kinase 11B (Homo sapiens, UniProt P21127); assay: Binding affinity to CDC2L1 (unknown origin)
[51] = AUC (0 to infinity) in Hanover-Wistar rat at 2 mg/kg, po; assay type: ADME, organism-based; design: time infinity, dose 2 mg/kg, route oral; settings: plasma

inhibition [1]: 93%
inhibition [2]: < 50%
Structure (SMILES): O[C@H]1CC[C@H](Nc2nccc(-c3n[nH]c4ccccc34)n2)CC1

pIC50 [3]: 8.11
Structure (SMILES): O[C@H]1CC[C@H](Nc2nccc(-n3nnc4ccccc43)n2)CC1

pKd [4]: 7.89
pKd [5]: 6.31
pKd [6]: 9.12
half-life [7]: 240 min
bioavailability [8]: 13%
pKd [9]: 5.40
pKd [10]: 5.74
pKd [12]: 5.82
pKd [13]: 4.96
pKd [14]: 6.21
pKd [16]: 5.57
pKd [17]: 5.62
pKd [18]: 5.06
Papp B→A at 10 µM [19]: 11.5 ×10⁻⁶ cm/s
pKd [20]: 5.17
microsomal CLint [21]: 52 µL/min/mg
pKd [22]: 5.57
pKd [23]: 6.51
IC50 [24]: > 30 µM
pKd [25]: 5.55
solubility thermodynamic [26]: 3.9 µg/mL (≈ 7.02 µM)
pKd [27]: 5.85
fraction unbound [28]: 0.05
pKd [29]: 5.16
pKd [30]: 6.36
AUC(0-inf) [31]: 9330 ng·h/mL
microsomal CLint [32]: 30 µL/min/mg
pKd [33]: 5.72
pKd [34]: 5.68
pKd [35]: 5.49
pKd [36]: 5.59
half-life [37]: 156 min
Cmax [38]: 91 ng/mL
Papp A→B at 10 µM [39]: 0.2 ×10⁻⁶ cm/s
pKd [40]: 6.92
pKd [41]: 5.68
pKd [42]: 6.21
clearance [43]: 4.6 mL/min/kg
pKd [44]: 6.35
AUC(0-inf) [45]: 1850 ng·h/mL
bioavailability [46]: 7%
pKd [47]: 6.48
Cmax [49]: 2670 ng/mL
pKd [50]: 5.89
AUC(0-inf) [51]: 490 ng·h/mL
Structure (SMILES): CS(=O)(=O)CCCOc1cccc2c1ccn2-c1ccnc(N[C@H]2CC[C@H](C(=O)N3CCC(O)CC3)CC2)n1
pKd [11]: 5.89
pKd [15]: 6.19
pKd [48]: 6.06

From ChEMBL document CHEMBL2424622, “Development of amino-pyrimidine inhibitors of c-Jun N-terminal kinase (JNK): kinase profiling guided optimization of a 1,2,3-benzotriazole lead” (Bioorg Med Chem Lett, 2013)
